Results from different studies.
Compare with care: the assays were run in different laboratories. Converted amounts (≈) assume the structure as drawn.

| Compound | organism | assay | test system | setting | endpoint | value |
| --- | --- | --- | --- | --- | --- | --- |
| CCN1CCN(C(=O)N[C@@H](C(=O)N[C@@H]2C(=O)N3C(C(=O)O)=C(CSc4nnnn4C)CS[C@H]23)c2ccc(O)cc2)C(=O)C1=O | Clostridioides difficile | microbial growth, broth dilution |  | 24 h | MIC | 100 µg/mL |
| CC(C)OC(=O)OCOP(=O)(CO[C@H](C)Cn1cnc2c(N)ncnc21)OCOC(=O)OC(C)C | Hepatitis B virus | viral replication, qPCR | HepG2.2.15 | 14 days | IC50 | 200 nM |
| O=[N+]([O-])c1ccc(C2=[N+]([O-])c3ccccc3N3CCN=C23)cc1 | Clostridioides difficile | microbial growth |  |  | MIC90 | ≤ 0.06 µg/mL |
| CC(C)OC(=O)[C@H](C)N[P@](=O)(CO[C@H](C)Cn1cnc2c(N)ncnc21)Oc1ccccc1 | Hepatitis B virus | viral replication, inhibitor | HepG2.2.15 | 1 µM, 6 days | inhibition | ~65% |
| C[C@@H]1C[C@@H]([C@H](O)CC2CC(=O)NC(=O)C2)C(=O)[C@@H](C)C1 | Saccharomyces cerevisiae | microbial growth |  |  | MIC | 3 µM |
| Cc1ncc([N+](=O)[O-])n1CCO | Clostridioides difficile | microbial growth |  |  | MIC50 | 0.25 µg/mL (≈ 1.46 µM) |
| N#C[C@]1(CO)O[C@@H](n2cnc3c(=O)[nH]c(N)nc32)C[C@@H]1O | Hepatitis B virus | viral replication, qPCR | HepG2.2.15 | 14 days | IC50 | 0.5 nM |
| C[C@H]1COCCN1c1nc(NCc2cccnc2C(F)(F)F)c2cccnc2n1 | Clostridioides difficile | microbial growth, broth dilution | 630 |  | MIC | 64 µg/mL |
| C=C1[C@H](CO)[C@@H](O)C[C@@H]1n1cnc2c(=O)[nH]c(N)nc21 | Hepatitis B virus | viral replication, qPCR | HepG2.2.15 | 14 days | IC50 | 3 nM |
| O=C1Cc2ccccc2C(=O)N1O | Hepatitis B virus | viral replication, inhibitor, qPCR | HepDES19 | 72 h | EC50 | 4200 nM |
| O=C(NCc1ccc2c(c1)OCO2)c1ccc(Br)cc1F | Saccharomyces cerevisiae | microbial growth | BY4743 | 72 h | MIC | > 200 µM |
| [O-][N+]1=C(c2ccc(Cl)cc2)C2=NCCN2c2ccccc21 | Fusobacterium nucleatum | microbial growth |  |  | MIC50 | ≤ 0.06 µg/mL |
| CC(C)(C)C(=O)OCOP(=O)(COCCn1cnc2c(N)ncnc21)OCOC(=O)C(C)(C)C | Hepatitis B virus | viral replication, qPCR | HepG2.2.15 | 14 days | IC50 | 880 nM |
| CC[C@H](C)C[C@H](C)CCCCCCCCC(=O)N[C@H]1C[C@@H](O)[C@@H](NCCN)NC(=O)[C@@H]2[C@@H](O)CCN2C(=O)[C@H]([C@H](O)CCN)NC(=O)[C@H]([C@H](O)[C@@H](O)c2ccc(O)cc2)NC(=O)[C@@H]2C[C@@H](O)CN2C(=O)[C@H]([C@@H](C)O)NC1=O | Saccharomyces cerevisiae | microbial growth, broth dilution | S288C |  | MIC | 0.25 µg/mL |
| CN[C@H](CC(C)C)C(=O)N[C@H]1C(=O)N[C@@H](CC(N)=O)C(=O)N[C@H]2C(=O)N[C@H]3C(=O)N[C@H](C(=O)N[C@H](C(=O)O)c4cc(O)cc(O)c4-c4cc3ccc4O)[C@H](O)c3ccc(c(Cl)c3)Oc3cc2cc(c3O[C@@H]2O[C@H](CO)[C@@H](O)[C@H](O)[C@H]2O[C@H]2C[C@](C)(N)[C@H](O)[C@H](C)O2)Oc2ccc(cc2Cl)[C@H]1O | Clostridioides difficile | microbial growth, broth dilution |  | 24 h | MIC | 1 µg/mL |
